Test results published in ChEMBL document CHEMBL1124845, “Synthesis and antiviral activity of some 7-[(2-hydroxyethoxy)methyl]pyrazolo[3,4-d]pyrimidine analogues of sangivamycin and toyocamycin” (J Med Chem, 1990).

Experiments:
[1] = Tested for cytotoxic activity against human neoplastic cell line(KB cells).; type: functional, cell-based
Method in brief: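 KB cells were grown in MEM with Hank salts and 5% FBS. Inhibition of radioactive precursor incorporation into DNA, RNA and protein was measured. IC50s were obtained by regression of percent inhibition against log concentration, and the three values were averaged.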

Human betaherpesvirus 5 = assay: Tested for antiviral activity against human cytomegalovirus (HCMV) by means of plaque reduction assay.; type: functional, organism-based
Method in brief: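 HFF monolayers (MEM(E), 10% FBS) were inoculated with about 50 PFU of a plaque-purified Towne strain HCMV isolate in 0.2 mL. Test compounds were included in the overlay medium and plaques counted. IC50 came from a linear regression of percent inhibition versus log concentration. Positive controls ran in all assays, with sets rejected if the control deviated >1.5 SD.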

[2] = (§1) Tested for cytotoxic activity against monkey kidney cells(BSC-1) cells.; type: functional, cell-based; conditions: Cercopithecidae
Method in brief: (§2)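 Cytotoxicity was scored visually on uninfected HFF or BSC-1 cells within the plaque-reduction plates. Drug-induced cytopathology was graded 0 to 4+ at 35- and 60-fold magnification on the day of staining for plaque enumeration.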

Human alphaherpesvirus 1 = assay: Tested for antiviral activity against herpes simplex virus-1(HSV-1) by means of plaque reduction assay.; type: functional, organism-based
Method in brief: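 Monolayer BSC-1 cells (MEM with Earle's salts, 10% FBS) infected with about 100 PFU HSV-1 strain S-148 in 0.2 mL inoculum. Compounds were dissolved in the overlay medium and plaques counted. IC50 was taken from a linear regression of percent inhibition against log concentration. An acyclovir or ganciclovir positive control was run in every assay, and sets deviating >1.5 SD were rejected.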

HFF = assay: Tested for cytotoxic activity against human foreskin fibroblasts (HFF) cells.; type: functional, cell-based; method in brief: as §2
BSC-1 = assay: as §1; type: functional, cell-based, Cercopithecidae; conditions: Chlorocebus aethiops; method in brief: as §2

Compound	IC50 [1]	IC50 (Human betaherpesvirus 5)	IC50 [2]	IC50 (Human alphaherpesvirus 1)	IC50 (HFF)	IC50 (BSC-1)
CC(=O)OCCOCn1nc(C#N)c2c(N)ncnc21	54 µM	> 100 µM	> 100 µM	> 100 µM	> 100 µM	–
N#Cc1nn(COCCO)c2ncnc(N)c12	–	> 100 µM	> 100 µM	> 100 µM	> 100 µM	–
Nc1nc2c(ncn2COC(CO)CO)c(=O)[nH]1 [GANCICLOVIR]	1000 µM	–	> 100 µM	–	> 100 µM	–
COC(=N)c1nn(COCCO)c2ncnc(N)c12	–	> 100 µM	> 100 µM	> 100 µM	> 100 µM	–
NC(=O)c1nn(COCCO)c2ncnc(N)c12	> 100 µM	> 100 µM	> 100 µM	> 100 µM	> 100 µM	–
Nc1nc2c(ncn2COCCO)c(=O)[nH]1 [ACYCLOVIR]	> 100 µM	–	> 100 µM	–	> 100 µM	–
NC(=S)c1nn(COCCO)c2ncnc(N)c12	24 µM	2.5 µM	100 µM	9 µM	55 µM	–
N#Cc1nnc2nc[nH]c(N)c1-2	–	68 µM	–	16 µM	> 100 µM	> 100 µM
